Laboratory results reported in ChEMBL document CHEMBL3797120, “Identification of 1,2,3-triazole derivatives that protect pancreatic β cells against endoplasmic reticulum stress-mediated dysfunction and death through the inhibition of C/EBP-homologous protein expression” (Bioorg Med Chem, 2016).
The source made the active and inactive calls. No cut-off for these calls is given here.

Key:
[1] = Effect on 2.5 mM glucose-stimulated insulin secretion in rat INS-1 cells preincubated for 24 hrs followed by glucose addition and subsequent incubation for 45 mins by ELISA; assay type: ADME, cell-based; conditions: ins1, 0.75 h
Method in brief: (§1)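 INS-1 cells seeded at 1 × 10⁵/well and treated 24 h with compounds (with or without Tm). They were washed in Krebs-HEPES buffer pH 7.4 with 1% BSA, preincubated 1 h in 2.5 mM glucose, then stimulated 45 min with 2.5 or 20 mM glucose. Secreted insulin was measured by ELISA and normalized to Bradford total protein. The index is 20 mM/2.5 mM secretion from triplicate wells.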

Mus musculus [2] = assay: (§2) Antidiabetic activity in streptozotocin-induced diabetic C57BL/6 mouse model assessed as total pancreatic islet area at 20 mg/kg, ip administered for 5 consecutive days with streptozotocin followed by 2 more weeks compound addition without streptozotocin measured post last dose by DAPI staining-based confocal microscopy (reference value: 21.3 +/- 4.4%); assay type: functional
[3] = target: DNA damage-inducible transcript 3 protein (Mus musculus) (UniProt P35639); assay: Inhibition of endoplasmic reticulum stress-induced CHOP activity in tunicamycin-treated C57BL/6 mouse primary pancreatic islet beta cells assessed as DNA fragmentation at 10 uM after 24 hrs by TUNEL assay (reference value: 40.4%); parameters: scale not given: the % may be the effect or the level left
Method in brief: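 Primary islet cells from C57BL/6 mice were cultured in CMRL-1066/10% FBS and treated 24 h with Tm 1 μg/ml plus 10 μM compound or DMSO. Cells were fixed in 4% PFA, permeabilized in Triton/citrate, TUNEL-stained (1 h, 37°C), and co-stained for insulin and DAPI. TUNEL+ insulin+ cells were counted as mean ± SD of five wells (~50 islets, 3 mice).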

[4] = Inhibition of endoplasmic reticulum stress-mediated upregulation of CHOP mRNA expression in tunicamycin-treated rat INS-1 cells at 10 uM by qRT-PCR method; assay type: functional, cell-based; conditions: INS1, TDE = time-dependent effect
Method in brief: (§3)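 INS-1 cells seeded at 4 × 10⁵/well and treated with Tm 0.1 μg/ml plus compound, either for 8 h at indicated concentrations or for indicated times at 10 μM. CHOP mRNA was measured by qRT-PCR with rat primers, normalized to rat cyclophilin A, and reported as fold change.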

INS1 [5] = assay: Cytoprotective activity in endoplasmic reticulum stressed rat INS-1 cells assessed as rescue from tunicamycin-mediated reduction in cell viability at 10 uM after 72 hrs by CellTiter-Glo assay relative to control; assay type: functional
Method in brief: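 INS-1 cells seeded at 3 × 10³/well and exposed for 72 h to Tm 0.1 μg/ml plus compound. Viability measured as ATP by CellTiter-Glo. Tm alone was set to 0% and DMSO without Tm to 100% rescue. Values are the mean of three experiments. EC50 was derived for survival.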

[6] = target: DNA damage-inducible transcript 3 protein (Rattus norvegicus) (UniProt Q62857); assay: Inhibition of endoplasmic reticulum stress-induced CHOP activity in rat INS-1 cells assessed as decrease in brefeldin A-induced cell death by measuring cell viability at 5 to 20 uM after 72 hrs by CellTiter-Glo assay; assay type: cell-based; conditions: INS1
Method in brief: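 INS-1 cells treated 72 h with or without brefeldin A 0.2 μg/ml in the presence of DMSO or compound at indicated concentrations. Viability measured by CellTiter-Glo. Means ± SD of quadruplicates.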

[7] = Effect on 20 mM glucose-stimulated insulin secretion in rat INS-1 cells preincubated for 24 hrs followed by glucose addition and subsequent incubation for 45 mins by ELISA; assay type: ADME, cell-based; conditions: ins1, 0.75 h; method in brief: as §1
[8] = target: DNA damage-inducible transcript 3 protein (Rattus norvegicus) (UniProt Q62857); assay: Inhibition of endoplasmic reticulum stress-induced CHOP activity in rat INS-1 cells assessed as suppression of tunicamycin-induced caspase-3 cleavage at 20 uM after 2 to 24 hrs by Western blot method; assay type: cell-based; conditions: INS1
Method in brief: (§4)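 INS-1 cells seeded at 8 × 10⁵ per 60-mm dish and treated with or without compound, with or without Tm, for the indicated times. Lysates (20 μg protein) were run on 7% SDS-PAGE and blotted with anti-caspase-3 and anti-PARP (1:1000) to detect cleavage. α-Tubulin served as loading control.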

[9] = Inhibition of endoplasmic reticulum stress-mediated upregulation of CHOP protein expression in tunicamycin-treated rat INS-1 cells at 20 uM after 2 to 8 hrs by Western blot method; assay type: functional, cell-based; conditions: INS1
Method in brief: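 INS-1 cells seeded at 8 × 10⁵ per 60-mm dish and treated with Tm and 20 μM compound or DMSO. Lysates (20 μg protein) were run on 7% SDS-PAGE and blotted with anti-CHOP (1:1000). α-Tubulin served as loading control.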

[10] = Inhibition of endoplasmic reticulum stress-mediated upregulation of CHOP mRNA expression in tunicamycin-treated rat INS-1 cells after 2 to 8 hrs by qRT-PCR method; assay type: functional, cell-based; conditions: INS1; method in brief: as §3
Mus musculus [11] = assay: as §2, with “increase in level of insulin-positive beta cells per” for “total”, “islet” for “islet area”, “relative to control” for “(reference value: 21.3 +/- 4.4%)”; assay type: functional, organism-based
[12] = Cytoprotective activity against endoplasmic reticulum stress-induced cell death in tunicamycin-treated CHOP knock out C57BL/6 mouse primary pancreatic islet beta cells assessed as DNA fragmentation at 10 uM after 24 hrs by TUNEL assay (reference value: 18.7%); assay type: functional
Method in brief: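 Primary islet cells isolated from CHOP−/− knockout mice (age-matched males), cultured in CMRL-1066 with 10% FBS, treated with compound (10 μM) plus tunicamycin (1 μg/ml) for 24 h. Cells fixed in 4% paraformaldehyde, permeabilized with 0.1% Triton X-100 in 0.1% sodium citrate, TUNEL stained (1 h, 37°C), co-stained for insulin and DAPI; % TUNEL+ insulin+ cells counted, five wells, islets from 3 mice.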

[13] = target: DNA damage-inducible transcript 3 protein (Rattus norvegicus) (UniProt Q62857); assay: Inhibition of endoplasmic reticulum stress-induced CHOP activity in rat INS-1 cells assessed as restoration of tunicamycin-mediated reduction of 20 mM glucose-stimulated insulin secretion preincubated for 24 hrs followed by glucose addition and subsequent incubation for 45 mins by ELISA; assay type: cell-based; conditions: INS1; method in brief: as §1
Mus musculus [14] = assay: Antidiabetic activity in streptozotocin-induced diabetic C57BL/6 mouse model assessed as decrease in blood glucose level at 20 mg/kg, ip administered for 5 consecutive days with streptozotocin followed by 2 more weeks compound addition without streptozotocin measured every 3 day of compound dosing by glucometer relative to control; assay type: functional, organism-based
Method in brief: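 Ten-week-old male C57BL/6 mice given STZ 50 mg/kg i.p. (in Na-citrate) once daily for 5 days, together with test agent 20 mg/kg i.p. (2 mg/ml in 10% DMSO/saline; n = 7) or vehicle (n = 6). Dosing without STZ then continued for 2 more weeks. Fasting (5 h) tail blood glucose read by glucometer every third day.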

[15] = target: DNA damage-inducible transcript 3 protein (Mus musculus) (UniProt P35639); assay: Inhibition of endoplasmic reticulum stress-induced CHOP activity in mouse BetaTC6 cells assessed as decrease in tunicamycin-induced cell death by measuring cell viability at 2.5 to 20 uM after 72 hrs by CellTiter-Glo assay; assay type: cell-based; conditions: Beta-TC6
Method in brief: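 βTC6 mouse insulinoma cells (DMEM, 15% FBS) seeded at 3 × 10³/well and treated 72 h with Tm 0.25 μg/ml plus DMSO or compound. Viability measured by CellTiter-Glo and expressed as fold change versus Tm alone = 1. Means ± SD of triplicates.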

[16] = Effect on basal CHOP mRNA expression in rat INS-1 cells at 10 uM after 2 to 8 hrs by qRT-PCR method; assay type: ADME, cell-based; conditions: ins1, 10 µM
Method in brief: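 INS-1 cells seeded at 4 × 10⁵/well and exposed to DMSO or 10 μM compound without Tm for the indicated times. Total RNA (2 μg) was reverse transcribed. CHOP mRNA was measured by qRT-PCR with rat primers, normalized to rat cyclophilin A, and expressed as fold change.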

[17] = Effect on growth rate of rat INS-1 cells at 2.5 to 10 uM after 72 hrs by CellTiter-Glo assay relative to control; assay type: cell-based; conditions: ins1, 72 h
Method in brief: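 INS-1 cells grown with compound alone (no stressor) and viability/growth read by CellTiter-Glo, compared with DMSO-treated cells.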

[18] = target: DNA damage-inducible transcript 3 protein (Rattus norvegicus) (UniProt Q62857); assay: Inhibition of endoplasmic reticulum stress-induced CHOP activity in rat INS-1 cells assessed as decrease in sodium palmitate-induced cell death by measuring cell viability at 2.5 to 20 uM after 72 hrs by CellTiter-Glo assay; assay type: cell-based; conditions: INS1
Method in brief: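 INS-1 cells switched to DMEM/1% FBS/1% BSA and stressed with sodium palmitate (from 5 mM stock in 5% BSA; final 0.2 mM). Treated 72 h with DMSO or compound. Viability measured by CellTiter-Glo. Means ± SD of quadruplicates.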

INS1 [19] = assay: Cytoprotective activity in endoplasmic reticulum stressed rat INS-1 cells assessed as rescue from tunicamycin-mediated reduction in cell survival after 72 hrs by CellTiter-Glo assay; conditions: INS1, 72 h
[20] = target: DNA damage-inducible transcript 3 protein (Rattus norvegicus) (UniProt Q62857); assay: Inhibition of endoplasmic reticulum stress-induced CHOP activity in rat INS-1 cells assessed as suppression of tunicamycin-induced PARP cleavage at 20 uM after 2 to 24 hrs by Western blot method; assay type: cell-based; conditions: INS1; method in brief: as §4
[21] = target: DNA damage-inducible transcript 3 protein (Rattus norvegicus) (UniProt Q62857); assay: Inhibition of endoplasmic reticulum stress-induced CHOP activity in tunicamycin-treated rat INS-1 cells assessed as DNA fragmentation at 20 uM after 24 hrs by TUNEL assay (reference value: 15%); assay type: cell-based; parameters: scale not given: the % may be the effect or the level left; conditions: INS1
Method in brief: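 INS-1 cells seeded at 4 × 10⁴/well and treated 24 h with Tm 0.1 μg/ml plus 20 μM compound. Cells were fixed in 4% PFA, permeabilized, TUNEL-stained 1 h at 37°C, counterstained with DAPI, and imaged by high-content imaging. TUNEL+ percentage is mean ± SD of five images.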

Chain of DNA damage-inducible transcript 3 protein (Rattus norvegicus) (Q62857 whole entry, the tested form may be a part): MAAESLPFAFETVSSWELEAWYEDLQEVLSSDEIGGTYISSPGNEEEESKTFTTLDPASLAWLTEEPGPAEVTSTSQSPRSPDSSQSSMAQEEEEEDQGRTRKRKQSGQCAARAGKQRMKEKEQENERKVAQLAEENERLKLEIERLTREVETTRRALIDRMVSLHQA
Chain of DNA damage-inducible transcript 3 protein (Mus musculus) (P35639 whole entry, the tested form may be a part): as the sequence (Q62857 whole entry, the tested form may be a part) above, with A9T, F10L, A70T, S74R, D97E, A111P, A114P, L142Q counted along it

Question: Which results are given for CCc1ccc(-n2nnc(C(=O)Nc3cccc(F)c3)c2C)cc1?
Answer: Activity [1]: Non-toxic; Activity (Mus musculus [2]): 44.2%; Activity [3]: 9%; inhibition [4]: tde; %max (INS1 [5]): 87%; inhibition [6]: Active; Activity [7]: Non-toxic; inhibition [8]: Active; inhibition [9]: Active; inhibition [10]: Dose-dependent effect; Activity (Mus musculus [11]): Active; Activity [12]: 14.6%; inhibition [13]: Active; Activity (Mus musculus [14]): Active; inhibition [15]: Active; Activity [16]: Non-toxic; Activity [17]: Non-toxic; inhibition [18]: Active; EC50 (INS1 [19]): 2800 nM; inhibition [20]: Active; Activity [21]: 1.5%
